Assay outcomes from PubChem BioAssay.
In the library only some 2.7% were active in any assay of this set; here they are far more common.
M18AAP inhibitor = PfM18AAP inhibitors, malaria aminopeptidase, primary screen, biochemical, QFRET, recombinant enzyme; M18 aspartyl aminopeptidase (Plasmodium falciparum 3D7); H-Glu-NHMec fluorogenic cleavage; inhibition, % at 7.35 µM; hit rate 1.2% among 290,000; AID 1822, 2009;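 active = inhibition above the campaign mean inhibition over all tested compounds plus 3 SD, cut at about 28% in these data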;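 note: 0% = plate median of test compound wells and 100% = 2 mM ZnCl2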
CTSL1 counter = Fasciola hepatica cathepsin L1 inhibitors, primary screen, counter-screen for PFM18AAP inhibitor project, biochemical, QFRET, fluorogenic peptide substrate; recombinant F. hepatica cathepsin L1, Z-Leu-Arg-MCA fluorescence; inhibition, % at 5.96 µM; hit rate 0.49% among 300,000;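 active = inhibition above the mean of all tested compounds plus 3 SD, set per screening campaign, cut at about 17% in these data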;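 note: 0% = plate median of test compound wells and 100% = 1 µM Z-Phe-Ala-diazomethylketone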
VIM-2 inh = VIM-2 metallo-beta-lactamase inhibitors, primary screen, biochemical, epi-absorbance readout, Pseudomonas aeruginosa enzyme | purified VIM-2, nitrocefin hydrolysis, epi-absorbance fluorescence | inhibition, % at 5.6 µM | hit rate 0.89% among 290,000 | AID 1527, 2009;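 active = inhibition above the mean of all tested compounds plus 3 SD, cutoff set per screening run, cut at about 7.5% in these data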;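 note: red hydrolysis product quenches plate fluorescence so inhibitors raise well fluorescence; 0% = enzyme with DMSO and 100% = DMSO without enzyme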
IMP-1 inhibitor = IMP-1 metallo-beta-lactamase inhibitors, primary screen, biochemical, epi-absorbance readout, Pseudomonas aeruginosa enzyme. purified IMP-1, nitrocefin hydrolysis, epi-absorbance fluorescence. inhibition, % at 5.6 µM. hit rate 0.45% among 290,000;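 active = inhibition above the mean plus 3 SD of all compounds in the same screening run, cut at about 4.5% in these data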;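 note: 0% = IMP-1 with DMSO and 100% = DMSO wells lacking enzyme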
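System: purified IMP-1 / Input: IMP-1 dispensed at 0.2 nM / Medium: 50 mM HEPES pH 7.1, 50 µM ZnSO4, 0.05% Brij 35 / Timing: 15 min enzyme–compound preincubation, then 25 min nitrocefin reaction, 25 °C / Technique: plate fluorescence quenching by hydrolysis product, ex 480/em 530 nm / Repeats: singlicate testing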
Numbers without * were called inactive; . = no result shown.

SMILES	M18AAP inhibitor	CTSL1 counter	VIM-2 inh	IMP-1 inhibitor
CC(=O)C(C)Oc1ccc2c3c(c(=O)oc2c1C)CCCC3 (stereo not given)	0	2	10*	-5
C/C(=N/NS(=O)(=O)c1ccc(C)c(C)c1)c1ccncc1	9	2	1	0
COc1ccc(C2=C(C)C(N3CCN(C(=O)c4ccco4)CC3)=NS2(=O)=O)cc1	-9	6	1	-2
CC(=O)COc1ccc2c3c(c(=O)oc2c1C)CCCCC3	2	6	-6	-1
CC1CCN=C(N)S1 (stereo not given)	.	-2	.	.
CC1CN(C(=S)SCCN2C(=O)CCC2=O)CC(C)O1 (stereo not given)	2	-1	-1	-1
Cc1ccc(C)c(S(=O)(=O)Nc2ccc3oc(C)c(C(=O)O)c3c2)c1	2	3	2	6.0*
C=CCc1ccc(OCCOc2cccc3ccc(C)nc23)c(OC)c1	11	-2	-2	-5
O=C(COc1ccccc1Cc1ccccc1)NCCCN1CCOCC1	1	20*	-3	-4
Cc1c(C#N)c(O)n(CCO)c(=O)c1N=Nc1ccccc1	2	5	-1	-2
CC(=O)N[C@@H](C)c1nc2ccccc2n1CCCN1CCN(c2nc(-c3ccc(C)cc3)cs2)CC1	6	-5	-2	-4
NC(=S)N/N=C1\CCSc2ccc(Cl)cc21	0	26*	-2	-3
COCCn1c(SCCN2CCOCC2)nc2c1c(=O)[nH]c(=O)n2C	30*	0	0	-3
CCN(CC)c1ccc(NC(=O)CCS(=O)(=O)c2ccc(Br)cc2)c(C)c1	8	1	-2	24*
CCOc1ccc(CNC(=S)Nc2ccccc2)cc1Cl	4	-2	-1	6.3*
CCn1c(CSc2nnc(-c3ccncc3)n2C)nc2cc(C(=O)O)ccc21	-3	-2	0	-2
CCOC(=O)C1CCCN(S(=O)(=O)c2ccc(Br)s2)C1 (stereo not given)	1	17*	-1	-3
CCc1ccc(C(=O)CSc2ncn[nH]2)cc1	28*	4	-3	-3
O=C(CC12CCC(CC1)C2)NCc1ccc2c(c1)OCO2	-7	0	-1	-3
CCOCCCNC(=O)c1cc2c(=O)n(CC)c3ccccc3c2s1	-4	4	7.9*	-2
O=C(O)C1C2C=CC(C2)C1C(=O)NCCCN1CCCC1=O (stereo not given)	1	-2	1	12*
CCN(C(=O)COC(=O)/C=C/c1ccccc1)C1CCCCC1	-2	-11	0	-3
COc1ccc(C(=O)NNC(=O)c2ccc3ccccc3c2O)cc1	18	-2	-1	-2
COc1cc(/C=N/N2CCN(c3ccccc3)CC2)cc(OC)c1OC(C)=O	15	0	0	-1
CCCCC(=O)Nc1nc(C)c(-c2csc(Nc3cc(Cl)ccc3OC)n2)s1	2	1	-1	7.6*
SMILES	M18AAP inhibitor	CTSL1 counter	VIM-2 inh	IMP-1 inhibitor
Cc1ccc(NC(=O)C2CC(=O)N/C(=N/N=C/c3ccco3)S2)cc1C (stereo not given)	-7	8	-6	-5
Cn1c2ccc(F)cc2c2nnc(SCCN3CCOCC3)nc21	5	.	7.8*	-2
CNC(=S)Nc1ccc(OC)c(OC)c1	-5	1	-2	-3
O=C1C(Cl)=C(N2CCOCC2)C(=O)N1c1ccccc1F	28	30*	-3	-5
CC1(C(=O)NCC2CCCO2)Oc2cccnc2NC1=O (stereo not given)	-9	-2	1	-1
CCc1cccc(Nc2c3c(nc4ncnn24)CCC3)c1	-1	0	9.9*	-4
COc1ccccc1CC(=O)N1CCN(c2ccccn2)CC1	4	0	-1	5.9*
Cc1ccc(/C=N/Nc2nc3ccccc3s2)o1	20	3	-7	-4
NC1=CC(=O)c2cccc3cccc1c23	11	1	3	14*
Cc1ccc(N(CC(=O)N2CCN(C3CCCCC3)CC2)S(=O)(=O)c2cccnc2)cc1	5	18*	-1	0
Cn1nc(-c2ccc(OCC(=O)Nc3ccccc3)cc2)c2ccccc2c1=O	-6	4	9.3*	-3
CN(C)C(CNC(=O)c1cc(S(=O)(=O)N(C)c2ccccc2)ccc1Cl)c1cccs1 (stereo not given)	-1	0	-1	-3
CCn1c(CC(=O)Nc2ccc(F)cc2)nnc1SCC(=O)Nc1nnc(C)s1	3	0	-1	-7
O=C(COc1ccc2c3c(c(=O)oc2c1)CCCC3)NCc1ccccn1	-3	1	7.8*	-2
Cc1ccc(C(=O)c2coc3cc([N+](=O)[O-])c(O)c([N+](=O)[O-])c23)cc1	33*	-1	-5	-3
Cc1cc(C)cc(NC(=O)C2C3C=CC4(O3)C2C(=O)N(CCN2CCCCC2)C4C(=O)NC2CCCCC2)c1 (stereo not given)	-3	19*	0	-1
Cc1ccc(Cn2cnc3ccccc32)cc1C	0	2	2	0
Cc1ccc(NC(=O)CN(C)C(=O)c2n[nH]c(=O)c3ccccc23)cc1	5	-2	-2	-3
COc1ccc(Cl)cc1NC(=O)Cn1nnc(C(=O)NCc2ccc3c(c2)OCO3)c1N	-16	-1	-1	18*
Oc1ccccc1/C=N/NC(=S)NCCc1ccccc1	29*	.	-2	-2
CC(C)Oc1cccc(C2NC(=O)c3ccccc3O2)c1 (stereo not given)	0	0	0	-3
O=C(O)COc1ccc(/C=N/n2c(COc3ccccc3)nc3ccccc3c2=O)cc1	-2	1	-5	-3
CC(=O)N1CCN(c2ccc(Nc3nc(C)nc4c3oc3ccccc34)cc2)CC1	.	-2	.	.
COc1cccc(/C=N/NC(=S)NCCc2ccccc2)c1OC	-2	.	0	-2
CCn1c(-c2cc3c(C(F)(F)F)nn(C)c3s2)n[nH]c1=S	3	0	-7	-2
SMILES	M18AAP inhibitor	CTSL1 counter	VIM-2 inh	IMP-1 inhibitor
Cc1no[n+]([O-])c1COc1cccc(/C=N/Nc2nncn2N)c1	28*	5	-1	-3
CCCCNC(=O)c1onc(CCl)c1C(=O)OC	3	-1	-3	-3
CN(C)c1cc(Nc2ccc(O)cc2)c([N+](=O)[O-])c2nonc12	3	10	9.1*	-4
O=C(Cc1ccccc1)NCc1n[nH]c(=S)n1-c1ccccc1	18	-1	2	-3
Cc1ccc(NC(=O)Cc2ccc(-c3ccccc3)cc2)nc1	0	-9	0	12*
O=S(=O)(NC1CC(NS(=O)(=O)OCC(Cl)(Cl)Cl)C2CCCCC12)OCC(Cl)(Cl)Cl (stereo not given)	13	-1	-2	-2
CCCN(CCC)CCCNC(=O)c1cc2c(=O)[nH]c3ccccc3c2s1	4	-5	9.7*	-5
CC(C)(C)NC(=O)C(=O)NNC(=O)COc1ccc(Br)cc1	3	-8	-4	-5
Cn1c2ccc(F)cc2c2nnc(SCC(=O)Nc3cccc(O)c3)nc21	-6	-4	8.8*	1
Cc1cccc(N(CC(=O)Nc2ccc(F)cc2)S(C)(=O)=O)c1	-2	-2	2	2
Clc1ccc(CONc2ncnc3nonc23)c(Cl)c1	1	18*	-2	0
